Data set [1] concerns diabetic rats (Rattus norvegicus). Briefly: Blood glucose after a single dose in diabetes model induced by STZ. Conditions: for Blood glucose after single dose / Hypoglycemic activity (in words) / Blood glucose before single dose: STZ diabetic rats; for Blood glucose after single dose / Hypoglycemic activity (in words): 20 mg·kg−1 ip, single dose; for Blood glucose before single dose: value before treatment (time control). The data set is classed as in vivo. The method in brief: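 Diabetes was induced in rats by single iv STZ (60 mg·kg−1 in citrate buffer, pH 4.5). After 4 weeks, male Wistar rats (180–220 g) with glycemia >300 mg/dL were used. Groups were non-diabetic, diabetic plus DMSO vehicle, and diabetic plus test compound (single 20 mg·kg−1 ip dose). Plasma glucose was read by glucometer at 0, 30, 60, 120 and 180 min. n=7/group; mean ± SEM; Student's t-test versus time control.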

The nature of data set [2]: In vitro stability in rat plasma. The data set is classed as in vitro ADME. Conditions: 60 minutes incubation with rat plasma. The essentials: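 Rat plasma was separated by centrifugation and diluted with pH 7.4 phosphate buffer to 80% final. Test compound (20 µM final) was incubated at 37°C for 60 min with agitation, then quenched with MeOH plus CH3CN. Analysis was by HPLC-UV at 254 nm, with acetonitrile–water gradient, mobile phase pH 7.0 (NH4OH) and methyl biphenyl-4-carboxylate internal standard (20 µM). Three independent experiments in duplicate.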

In data set [3] the target is T1, PPARγ (Homo sapiens, UniProt P37231).
T1 sequence (P37231 1-505): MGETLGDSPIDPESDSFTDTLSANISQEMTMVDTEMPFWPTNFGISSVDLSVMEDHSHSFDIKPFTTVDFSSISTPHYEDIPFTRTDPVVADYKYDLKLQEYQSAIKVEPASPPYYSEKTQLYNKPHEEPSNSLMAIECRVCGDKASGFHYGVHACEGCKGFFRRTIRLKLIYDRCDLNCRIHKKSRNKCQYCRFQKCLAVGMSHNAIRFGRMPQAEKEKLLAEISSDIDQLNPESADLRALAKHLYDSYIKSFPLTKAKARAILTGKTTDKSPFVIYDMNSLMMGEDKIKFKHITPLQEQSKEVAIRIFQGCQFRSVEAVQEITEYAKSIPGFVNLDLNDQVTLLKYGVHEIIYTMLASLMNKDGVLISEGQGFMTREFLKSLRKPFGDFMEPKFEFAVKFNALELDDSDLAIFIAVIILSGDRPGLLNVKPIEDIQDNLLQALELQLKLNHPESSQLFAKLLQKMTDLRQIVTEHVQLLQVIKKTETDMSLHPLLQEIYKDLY
To be noted: cited from earlier work.

Data set [4] concerns diabetic neuropathic pain model induced by STZ in rats. To be noted: cited from earlier work.
In data set [5] the test system is diabetic rats (Rattus norvegicus). The data set is described as follows: Mechanical allodynia. The data set is classed as in vivo. Conditions: STZ diabetic rats. The essentials:
(§1)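 Male Wistar rats (180–220 g) were made diabetic by single iv STZ 60 mg·kg−1 (glycemia >300 mg/dL). Thermal hyperalgesia was scored as paw withdrawal latency to radiant heat on the hind paw (plantar meter). Mechanical allodynia was scored as paw withdrawal threshold to pressure (digital analgesiometer). Readings were taken before and 4 weeks after induction, then 3 and 7 days into daily test compound 50 mg·kg−1 ip (DMSO vehicle). n=5/group; mean ± SEM; two-way ANOVA.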

The test system is the same in data set [6]. The data set is described as follows: Blood glucose during 7 days' treatment of STZ diabetic rats. In kind it is in vivo. Conditions: 50 mg/kg once a day for 7 days. The method in brief:
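Male Wistar rats (180–220 g) were made diabetic by single iv STZ (60 mg·kg−1, citrate buffer pH 4.5); after 4 weeks, those with glycemia >300 mg/dL were used. They received test compound 50 mg·kg−1 ip once daily for 7 days, with DMSO as vehicle. Plasma glucose was measured before treatment and on days 3 and 7.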

Data set [7] has the same test system. Briefly: Thermal hyperalgesia. In kind it is in vivo. To be noted: STZ diabetic rats. The essentials: as §1
Data set [8] can be described thus: In vitro chemical stability in buffer at pH 2.0 and pH 7.4. The data set is classed as physicochemical. Conditions: pH 2.0, 20 µM, 37°C. The method in brief: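 DMSO stocks (5–10 mM) were diluted into pH 2 buffer (0.2 M KCl/0.2 M HCl) or pH 7.4 dibasic phosphate buffer, giving 20 µM test compound. Samples were held in a 37°C water bath with vigorous stirring for 0, 30, 60 and 120 min. Acid samples were then neutralised with pH 8.4 phosphate buffer. % remaining = peak area at each time / area at 0 min × 100. At least two experiments in triplicate.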

Data set [9] deals with T1, PPARγ. Briefly: PPARγ binding assay performed by CEREP. Conditions: single concentration 30 µM, rosiglitazone as positive control.

Each structure is given as a SMILES string. “Also recorded” adds a separate entry of the source.

In the case of `COC(=O)c1ccc(/C=N/N(C)S(=O)(=O)c2ccc(OC)c(OC)c2)cc1` [Compound 6, (E)-methyl 4-((2-(3,4-dimethoxyphenylsulfonyl)-2-methylhydrazono)methyl)benzoate], in data set [1], the “Blood glucose after single dose” value came to 255.3 ± 42.2 mg/dL, the “Hypoglycemic activity (in words)” value is “showed hypoglycemic activity” and the “Blood glucose before single dose” value was found to be 397.1 ± 38.2 mg/dL. For the same molecule, the “Plasma stability (in words)” value in [2] was “unstable”.

Consider `COc1ccc(S(=O)(=O)N/N=C/c2cccc(C(=O)O)c2)cc1OC` [Compound 4, (E)-3-((2-(3,4-dimethoxyphenylsulfonyl) hydrazono)methyl)benzoic acid], for which the “Plasma stability (in words)” value in data set [2] was “very stable”.

Regarding `COC(=O)c1cccc(/C=N/N(C)S(=O)(=O)c2ccc(OC)c(OC)c2)c1` [Compound 5, (E)-methyl 3-((2-(3,4-dimethoxyphenylsulfonyl)-2-methylhydrazono)methyl)benzoate], in data set [1] (dosing vehicle DMSO), the “Solubility in DMSO” value is recorded as “partially insoluble in DMSO”. The “Plasma stability (in words)” value in [2] was “very stable”.

Consider `COc1ccc(S(=O)(=O)N(C)/N=C/c2ccc(C#N)cc2)cc1OC` [Compound 9, (E)-N′-(4-cyanobenzylidene)-3,4-dimethoxy-N-methylbenzene-sulfonohydrazide], for which the “Hypoglycemic activity (in words)” value in data set [1] was “did not reduce hyperglycemia”. Moreover, on PPARγ [3], the “PPARγ activity as described earlier” value was “partial agonist of PPARγ”. Besides, the “Glucose levels after 7 days” value in [4] (50 mg/kg for 7 days, vehicle 410.0±58.0 mg/dL) was 242.4 ± 55.3 mg/dL. Further, in data set [4] (diabetic neuropathic pain model induced by STZ in rats), the Antinociceptive activity entry is reported as “antinociceptive agent”. Also, in data set [2], the “Plasma stability (in words)” value was “very stable; also recorded: high chemical and plasma stability”.

With `COC(=O)c1ccc(/C=N/NS(=O)(=O)c2ccc(OC)c(OC)c2)cc1` [Compound 7, (E)-methyl 4-((2-(3,4-dimethoxyphenylsulfonyl)hydrazono)methyl)benzoate], in data set [1], the “Blood glucose after single dose” value was 182.2 ± 22.7 mg/dL, the “Hypoglycemic activity (in words)” value was “showed hypoglycemic activity” and the “Blood glucose before single dose” value was 384.0 ± 41.9 mg/dL. Also, in data set [5] (50 mg·kg−1 ip, long-term administration), the “Paw withdrawal threshold (PWT), after treatment” value turned out to be 36.7 ± 0.9 g. Moreover, the “Paw withdrawal threshold (PWT), before treatment” value in data set [5] (four weeks after induction) is 24.0 ± 1.4 g. Further, the “Hypoglycemic activity (in words)” value in data set [6] is reported as “promoted hypoglycemic activity only after 7 days of treatment”. In addition, in data set [7] (50 mg·kg−1 ip), the “Paw withdrawal latency (PWL), after 3 days of treatment” value amounted to 12.2 ± 0.9 s and the “Paw withdrawal latency (PWL), after 7 days of treatment” value turned out to be 13.3 ± 0.2 s. Besides, in data set [7] (four weeks after induction), the “Paw withdrawal latency (PWL), before treatment” value turned out to be 8.5 ± 0.2 s. Moreover, the “Effect on diabetic neuropathic pain (in words)” value in data set [7] (long-term administration, 50 mg·kg−1 ip) is given as “reduced diabetic neuropathic pain”. Moreover, in [2], the “Plasma stability (in words)” value was “unstable”.

In the case of `COc1ccc(S(=O)(=O)N/N=C/c2ccc(C#N)cc2)cc1OC` [Compound 8, (E)-N′-(4-cyanobenzylidene)-3,4-dimethoxybenzenesulfonohydrazide], in [8], the Chemical stability result is given as “unstable”. In addition, in data set [2], the “Plasma stability (in words)” value is on record as “unstable”.

In the case of `COc1ccc(S(=O)(=O)N/N=C/c2ccc(C(=O)O)cc2)cc1OC` [Compound 10, (E)-4-((2-(3,4-dimethoxyphenylsulfonyl) hydrazono)methyl)benzoic acid], the “Inhibition of control specific binding to PPARγ” value at PPARγ [9] was “unable to bind to PPARγ”.

Source of the values: paper PMC5024769 (Drug Design, Development and Therapy, 2016).
